We go through eight compounds from ChEMBL document CHEMBL5042491, “Identification of Small Molecule Inhibitors of RNase L by Fragment-Based Drug Discovery” (J Med Chem, 2022).

Structures are written as SMILES. Activity calls are given as the source filed them. The calls are words filed in the database; no cut-off is given here.

Assay [1] deals with T1, 2-5A-dependent ribonuclease (Homo sapiens) (UniProt Q05823).
T1 sequence (whole entry): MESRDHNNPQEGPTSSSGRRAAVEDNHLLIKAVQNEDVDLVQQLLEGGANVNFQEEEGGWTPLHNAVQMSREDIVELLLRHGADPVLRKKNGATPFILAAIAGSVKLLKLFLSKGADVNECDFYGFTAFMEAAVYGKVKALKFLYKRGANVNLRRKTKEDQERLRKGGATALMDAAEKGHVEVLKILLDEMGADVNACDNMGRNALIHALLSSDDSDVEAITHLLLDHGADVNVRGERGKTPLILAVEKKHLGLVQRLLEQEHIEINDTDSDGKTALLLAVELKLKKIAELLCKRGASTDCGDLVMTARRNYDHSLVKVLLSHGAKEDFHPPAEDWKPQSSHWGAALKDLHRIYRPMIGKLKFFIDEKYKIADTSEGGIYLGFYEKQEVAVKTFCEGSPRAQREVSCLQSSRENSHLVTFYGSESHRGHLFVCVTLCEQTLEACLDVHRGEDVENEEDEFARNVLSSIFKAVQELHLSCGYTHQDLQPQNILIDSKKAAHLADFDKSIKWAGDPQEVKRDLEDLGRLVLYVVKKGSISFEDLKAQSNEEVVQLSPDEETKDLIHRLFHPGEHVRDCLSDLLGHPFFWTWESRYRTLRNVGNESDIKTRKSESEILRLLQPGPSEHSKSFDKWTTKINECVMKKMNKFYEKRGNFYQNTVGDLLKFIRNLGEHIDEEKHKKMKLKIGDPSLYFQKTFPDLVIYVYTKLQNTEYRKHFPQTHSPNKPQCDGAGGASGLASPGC
The experiment in a line: Inhibition of recombinant full length H-RNAase L (1 to 741 residues) expressed in Escherichia coli BL21 (DE3) using 5'-FAM-UAA-UCA-AAU-UCU-UAU-UUG-CCC-CAU-UUU-UUU-GGU-UUA-BHQ-1-3' as substrate incubated for 60 min by FRET assay. In outline: (§1)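 FRET cleavage assay. Recombinant RNase L (10 nM human or 2.5 nM porcine, final) was preincubated 10 min on ice with graded compound in 25 mM Tris pH 7.4, 100 mM KCl, 10 mM MgCl2, 2.5 mM DTT and 0.5 nM 2-5A. FAM/BHQ1 RNA probe was added and the mix held 1 h at room temperature. Read at ex 480/em 535 nm; triplicates; IC50 from dose-response.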

Assay [2] is filed under the species Sus scrofa. Description: Inhibition of recombinant full length P-RNAase L (1 to 743 residues) expressed in Escherichia coli BL21 (DE3) using 5'-FAM-UAA-UCA-AAU-UCU-UAU-UUG-CCC-CAU-UUU-UUU-GGU-UUA-BHQ-1-3' as substrate incubated for 60 min by FRET assay. In outline: as §1
Assay [3] is filed under the species Sus scrofa. The experiment in a line: (§2) Inhibition of recombinant full length P-RNAase L (1 to 743 residues)expressed in Escherichia coli BL21 (DE3) assessed as inhibition rate in presence of 2-5A AND ATP/MgCl2 by STD-NMR spectroscopy. The following applies: time 60.0 min.
Assay [4] deals with T2, 2-5A-dependent ribonuclease (Homo sapiens, UniProt Q05823).
T2 sequence (Q05823 whole entry): T1 sequence (whole entry)
The experiment in a line: Inhibition of recombinant full length H-RNAase L (1 to 741 residues) expressed in Escherichia coli BL21 (DE3) assessed as inhibition rate in presence of 2-5A and ATP/MgCl2 by STD-NMR spectroscopy.

Assay [5] in a line: Inhibition of P-RNAase L K164E mutant expressed in Escherichia coli BL21 (DE3) assessed as inhibition rate. Further details: species or system Sus scrofa.
Assay [6] can be described thus: Inhibition of full length P-RNAase L expressed in Escherichia coli BL21 (DE3) assessed as inhibition rate incubated for 15 min in presence of 1 nM 2-5A for 15 mins by Coomassie staining based SDS-PAGE analysis. Further details: species or system Sus scrofa.
A short description of assay [7]: Inhibition of full length P-RNAase L expressed in Escherichia coli BL21 (DE3) assessed as inhibition rate incubated for 15 min in presence of 5 nM 2-5A for 15 mins by Coomassie staining based SDS-PAGE analysis. Further details: species or system Sus scrofa.
Assay [8] is described as follows: Inhibition of full length P-RNAase L expressed in Escherichia coli BL21 (DE3) assessed as inhibition rate incubated for 15 min in presence of 20 nM 2-5A for 15 mins by Coomassie staining based SDS-PAGE analysis. Further details: species or system Sus scrofa.
For assay [9], the target named is T2, 2-5A-dependent ribonuclease. The experiment in a line: Inhibition of full length H-RNAase L expressed in Escherichia coli BL21 (DE3) assessed as inhibition rate incubated for 15 min in presence of 1 nM 2-5A for 15 mins by Coomassie staining based SDS-PAGE analysis.
For assay [10] the target is unchanged. The experiment in a line: Inhibition of full length H-RNAase L expressed in Escherichia coli BL21 (DE3) assessed as inhibition rate incubated for 15 min in presence of 5 nM 2-5A for 15 mins by Coomassie staining based SDS-PAGE analysis.
Assay [11] shares this target. Description: Inhibition of full length H-RNAase L expressed in Escherichia coli BL21 (DE3) assessed as inhibition rate incubated for 15 min in presence of 20 nM 2-5A for 15 mins by Coomassie staining based SDS-PAGE analysis.
Assay [12] in a line: Inhibition of wild type P-RNAase L expressed in Escherichia coli BL21 (DE3) assessed as inhibition rate. Further details: species or system Sus scrofa.
Assay [13] can be described thus: Inhibition of P-RNAase L R353E mutant expressed in Escherichia coli BL21 (DE3) assessed as inhibition rate. Further details: species or system Sus scrofa.
In assay [14] the target is T1, 2-5A-dependent ribonuclease (Homo sapiens). Description: Inhibition of RNAase L in human A549 cells assessed as rRNA cleavage pretreated at 30 uM for 4 hrs followed by treated with 20 uM 2-5A by […] analysis. The class given is cell-based. In outline: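 A549 cells were grown 16 h in RPMI with 10% FBS, then given inhibitor at 3, 10, 30 or 100 μM in fresh medium for 4 h. Trimeric 2-5A (20 μM) was then transfected with lipofectamine 2000 with inhibitor still present, for 2 h more. rRNA cleavage was read from total RNA on Bioanalyzer chips. NP40 lysates were western-blotted for RNase L and beta-actin.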

The species named for assay [15] is Sus scrofa. The experiment in a line: Suppression of 2-5A-induced full length P-RNase L oligomerization in presence of upto 2 uM 2-5A at 40 uM by SDS-PAGE analysis. In outline: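 Full-length porcine RNase L (0.8 μM) with 5 mM MgCl2 was held 15 min on ice with or without inhibitor, then 15 min on ice with 2-5A. It was cross-linked with dimethyl suberimidate in triethanolamine (pH 8.5) for 1 h at room temperature. Samples were boiled in SDS loading buffer, run on 4-12% SDS-PAGE and stained with Coomassie.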

Assay [16] in a line: as §2. Further details: species or system Sus scrofa.

As to `C[S+]([O-])c1sc(Cl)c2c1C(=O)CCC2` (stereo not drawn), the inhibition result (in assay [1]; in the assay listed under Sus scrofa [2]) was “Active” in each case.

As to `Cc1cc(C(=O)O)cc(Cl)n1`, the inhibition result (in assay [1]; in the assay listed under Sus scrofa [2]) was “Active” in each case.

For the compound `O=C(O)c1ccc(Cl)nc1Cl`, the inhibition result (in assay [1]; in the assay listed under Sus scrofa [2]) was “Active” throughout.

For the compound `Oc1ccc(Sc2ccc(O)cc2)cc1`, the inhibition entry (in assay [1]; in the assay filed under Sus scrofa [2]) was “Active” throughout.

By IC50 is commonly meant the concentration that gives 50% inhibition. Consider `CCCCOC(=O)c1ccc(O)cc1` [BUTYLPARABEN], for which, in the assay filed under Sus scrofa [3], the inhibition entry was “inactive”. Besides, in assay [4], the IC50 amounted to 2400 µM. Moreover, in assay [1], the inhibition entry was “Active”.

With `O=c1c(O[C@@H]2O[C@H](CO)[C@H](O)[C@H](O)[C@H]2O)c(-c2ccc(O)c(O)c2)oc2cc(O)cc(O)c12` [HYPEROSIDE], the IC50 came out at 1.02 µM in assay [5]; 1.63 µM in assay [4]; 1.47 µM in assay [6]; 1.42 µM in [7]; 1.42 µM in assay [8]; 1.36 µM in assay [9]. For the same compound, the IC50 was 1.32 µM in [10], 1.42 µM in [11], 0.9 µM in assay [12] and 0.65 µM in [13]. Besides, in assay [14], the outcome was inactive. In the assay filed under Sus scrofa [15], the inhibition result was “inactive”.

With `O=c1c(O)c(-c2cc(O)c(O)c(O)c2)oc2cc(O)cc(O)c12` [MYRICETIN], the IC50 in assay [16] was determined as 173 µM; in assay [4] it was 264 µM.

Regarding `O=c1cc(-c2ccc(O)cc2)oc2c([C@@H]3O[C@H](CO)[C@@H](O)[C@H](O)[C@H]3O)c(O)cc(O)c12` [VITEXIN], the values for the IC50 in assay [16] and in assay [4] were 109 µM and 190 µM, respectively. The outcome in assay [14] was inactive.
